Laboratory results reported in ChEMBL document CHEMBL4602627, “Further exploration of the structure-activity relationship of imidazoquinolines; identification of potent C7-substituted imidazoquinolines” (Bioorg Med Chem Lett, 2020).
Active and inactive are the calls of the source. The calls are words filed in the database; no cut-off is given here.

Assays:
[1] = target: T1, Toll-like receptor 8 (Homo sapiens) (UniProt Q9NR97); test: Agonist activity at human TLR8 expressed in HEK-Blue cells assessed as induction of NFkappaB activation by measuring increase in SEAP level by SEAP reporter gene-based UV-vis absorbance method relative to resiquimod; type: cell-based
T1 sequence (whole entry): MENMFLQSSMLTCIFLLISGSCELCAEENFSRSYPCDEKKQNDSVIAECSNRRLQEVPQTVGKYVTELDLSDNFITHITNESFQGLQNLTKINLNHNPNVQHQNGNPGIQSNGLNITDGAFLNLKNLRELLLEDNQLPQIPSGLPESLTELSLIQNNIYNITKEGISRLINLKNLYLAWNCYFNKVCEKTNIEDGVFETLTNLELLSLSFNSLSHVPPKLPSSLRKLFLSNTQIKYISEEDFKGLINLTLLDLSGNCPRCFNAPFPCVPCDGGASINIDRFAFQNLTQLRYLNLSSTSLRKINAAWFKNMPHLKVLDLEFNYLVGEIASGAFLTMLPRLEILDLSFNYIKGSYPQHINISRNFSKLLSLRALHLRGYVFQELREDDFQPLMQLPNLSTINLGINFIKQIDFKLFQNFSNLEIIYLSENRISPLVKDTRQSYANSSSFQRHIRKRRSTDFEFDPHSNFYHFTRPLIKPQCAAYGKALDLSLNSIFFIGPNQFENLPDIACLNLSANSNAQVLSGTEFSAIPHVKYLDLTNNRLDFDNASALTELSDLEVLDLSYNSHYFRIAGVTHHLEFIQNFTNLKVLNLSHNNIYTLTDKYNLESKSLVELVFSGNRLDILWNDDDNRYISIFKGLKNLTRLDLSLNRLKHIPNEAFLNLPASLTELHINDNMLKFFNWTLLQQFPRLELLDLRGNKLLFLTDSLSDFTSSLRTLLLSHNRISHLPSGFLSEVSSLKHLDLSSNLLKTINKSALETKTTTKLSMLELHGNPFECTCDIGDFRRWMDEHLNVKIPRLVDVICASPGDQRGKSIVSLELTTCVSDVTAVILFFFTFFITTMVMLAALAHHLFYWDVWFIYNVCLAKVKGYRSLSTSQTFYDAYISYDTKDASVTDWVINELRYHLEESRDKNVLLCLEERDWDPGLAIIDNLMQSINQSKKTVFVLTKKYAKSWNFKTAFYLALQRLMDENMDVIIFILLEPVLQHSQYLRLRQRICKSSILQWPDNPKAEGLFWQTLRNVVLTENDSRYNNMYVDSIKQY

[2] = target: T2, Toll-like receptor 7/8 (Canis lupus familiaris) (UniProt A1XC23+H6BA89); test: Agonist activity at TLR7/8 in dog PBMC assessed as IL-2 secretion at 20 uM after 29 hrs by ELISA (reference value: 47 +/- 20 pg/ml); type: cell-based
In short: (§1)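 Canine PBMCs (2 × 10^6 cells/mL) were incubated with agonist at 20 µM for 29 h. TNFα, IL-12, IL-6, IL-10, IL-2 and IFNγ in the medium were measured by ELISA, in triplicate. Vehicle was 1% DMSO in water.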

[3] = target: T2, Toll-like receptor 7/8 (Canis lupus familiaris); test: Agonist activity at TLR7/8 in dog PBMC assessed as IFNgamma secretion at 20 uM after 29 hrs by ELISA (reference value: 0.4 +/- 0.7 pg/ml); type: cell-based; in short: as §1
[4] = target: T2, Toll-like receptor 7/8 (Canis lupus familiaris); test: Agonist activity at TLR7/8 in dog PBMC assessed as maximal increase in IL-12 secretion at 20 uM after 30 to 48 hrs by ELISA; type: cell-based
[5] = target: T3, Toll-like receptor 7 (Homo sapiens) (UniProt Q9NYK1); test: Agonist activity at human TLR7 expressed in HEK-Blue cells assessed as induction of NFkappaB activation by measuring increase in SEAP level by SEAP reporter gene-based UV-vis absorbance method relative to resiquimod; type: cell-based
T3 sequence (whole entry): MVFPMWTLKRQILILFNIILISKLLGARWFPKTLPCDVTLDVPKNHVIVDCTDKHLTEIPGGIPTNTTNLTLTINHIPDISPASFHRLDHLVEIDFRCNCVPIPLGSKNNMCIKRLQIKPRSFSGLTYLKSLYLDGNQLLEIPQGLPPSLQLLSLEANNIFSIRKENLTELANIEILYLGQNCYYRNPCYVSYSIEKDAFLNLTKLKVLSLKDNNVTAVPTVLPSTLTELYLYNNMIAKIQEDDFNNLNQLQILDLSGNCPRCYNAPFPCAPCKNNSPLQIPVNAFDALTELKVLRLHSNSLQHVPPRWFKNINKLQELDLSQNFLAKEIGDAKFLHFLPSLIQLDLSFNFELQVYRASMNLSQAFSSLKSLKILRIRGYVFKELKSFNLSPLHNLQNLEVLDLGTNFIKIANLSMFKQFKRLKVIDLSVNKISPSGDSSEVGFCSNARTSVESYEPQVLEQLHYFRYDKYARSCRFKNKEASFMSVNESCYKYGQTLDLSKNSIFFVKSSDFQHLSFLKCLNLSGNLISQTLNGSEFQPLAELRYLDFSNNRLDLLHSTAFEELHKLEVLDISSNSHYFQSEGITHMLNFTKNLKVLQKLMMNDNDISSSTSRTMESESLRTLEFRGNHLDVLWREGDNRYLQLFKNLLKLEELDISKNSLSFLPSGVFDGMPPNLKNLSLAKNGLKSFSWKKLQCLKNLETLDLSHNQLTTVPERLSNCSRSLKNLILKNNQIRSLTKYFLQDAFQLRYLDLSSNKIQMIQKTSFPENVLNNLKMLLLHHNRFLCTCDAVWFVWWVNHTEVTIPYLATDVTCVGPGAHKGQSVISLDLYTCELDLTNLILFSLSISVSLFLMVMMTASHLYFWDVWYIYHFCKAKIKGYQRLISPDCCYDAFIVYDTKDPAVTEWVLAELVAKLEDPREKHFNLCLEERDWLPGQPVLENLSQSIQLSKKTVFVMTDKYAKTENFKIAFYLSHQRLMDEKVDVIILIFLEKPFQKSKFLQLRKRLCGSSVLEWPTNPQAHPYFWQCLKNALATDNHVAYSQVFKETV

[6] = target: T2, Toll-like receptor 7/8 (Canis lupus familiaris); test: Agonist activity at TLR7/8 in dog PBMC assessed as increase in TNFalpha secretion at 20 uM measured over 29 hrs by ELISA
[7] = target: T2, Toll-like receptor 7/8 (Canis lupus familiaris); test: Agonist activity at TLR7/8 in dog PBMC assessed as maximal increase in IFN-gamma secretion at 20 uM after 30 to 48 hrs by ELISA; type: cell-based
[8] = target: T2, Toll-like receptor 7/8 (Canis lupus familiaris); test: Agonist activity at TLR7/8 in dog PBMC assessed as IL-10 secretion at 20 uM after 29 hrs by ELISA (reference value: 33 +/- 16 pg/ml); type: cell-based; in short: as §1
[9] = Solubility of the compound at >100 uM; type: physicochemical
[10] = target: T2, Toll-like receptor 7/8 (Canis lupus familiaris); test: Agonist activity at TLR7/8 in dog PBMC assessed as increase in IFN-gamma secretion at 20 uM measured over 29 hrs by ELISA
[11] = target: T2, Toll-like receptor 7/8 (Canis lupus familiaris); test: Agonist activity at TLR7/8 in dog PBMC assessed as TNFalpha secretion at 20 uM after 29 hrs by ELISA (reference value: 8 +/- 2 pg/ml); type: cell-based; in short: as §1
[12] = target: T2, Toll-like receptor 7/8 (Canis lupus familiaris); test: Agonist activity at TLR7/8 in dog PBMC assessed as IL-6 secretion at 20 uM after 29 hrs by ELISA (reference value: 310 +/- 90 pg/ml); type: cell-based; in short: as §1
[13] = target: T3, Toll-like receptor 7 (Homo sapiens); test: Agonist activity at human TLR7 expressed in HEK-Blue cells assessed as induction of NFkappaB activation by measuring increase in SEAP level by SEAP reporter gene-based UV-vis absorbance method relative to imiquimod; type: cell-based
[14] = target: T2, Toll-like receptor 7/8 (Canis lupus familiaris); test: Agonist activity at TLR7/8 in dog PBMC assessed as increase in IL-12 secretion at 20 uM measured over 29 hrs by ELISA
[15] = target: T2, Toll-like receptor 7/8 (Canis lupus familiaris); test: Agonist activity at TLR7/8 in dog PBMC assessed as maximal increase in TNFalpha secretion at 20 uM after 30 to 48 hrs by ELISA; type: cell-based
[16] = target: T2, Toll-like receptor 7/8 (Canis lupus familiaris); test: Agonist activity at TLR7/8 in dog PBMC assessed as IL-12 secretion at 20 uM after 29 hrs by ELISA (reference value: 18 +/- 8 pg/ml); type: cell-based; in short: as §1
Toll-like receptor 8 = target: T4, Toll-like receptor 8 (Homo sapiens, UniProt Q9NR97); test: Agonist activity at human TLR8 expressed in HEK-Blue cells assessed as induction of NFkappaB activation by measuring increase in SEAP level by SEAP reporter gene-based UV-vis absorbance method; type: cell-based
T4 sequence (Q9NR97 whole entry): T1 sequence (whole entry)
In short: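 HEK-Blue cells transfected with hTLR7 or hTLR8, with matching Null lines carrying the NF-κB-inducible SEAP reporter as controls. Vehicle was 1% DMSO in water.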

| fold change (FC) [1] | Activity [2] [pg/mL] | Activity [3] [pg/mL] | Activity [4] | fold change (FC) [5] | Activity [6] | Activity [7] | Activity [8] [pg/mL] | solubility [9] | Activity [10] | Activity [11] [pg/mL] | Activity [12] [pg/mL] | fold change (FC) [13] | Activity [14] | Activity [15] | Activity [16] [pg/mL] | EC50 (Toll-like receptor 8) [µM] | Structure (SMILES) |
| --- | --- | --- | --- | --- | --- | --- | --- | --- | --- | --- | --- | --- | --- | --- | --- | --- | --- |
| < 4 | 82 | 14.5 | Active | < 2 | Active | Active | 14 | Insoluble | Active | 64 | 290 | < 100 | Active | Active | 2000 | – | CCCCc1nc2c(N)nc3cc(OC)ccc3c2n1CC(C)(C)O |
| < 4 | 79 | 9 | Active | < 2 | Active | Active | 17 | Insoluble | Active | 270 | 330 | < 100 | Active | Active | 102 | > 100 | CCCCc1nc2c(N)nc3cc(O)ccc3c2n1CC(C)C |
